Measured values: publication PMC6677133 (European journal of medicinal chemistry, 2019)
Residues, ends and D or L forms follow the SMILES beside them.

How the values were obtained:
[1] = tested on: NL4–3 strain of HIV-1 (X4 strain); assay: Anti-HIV-1 entry assay, one-day culture, intracellular p24 antigen in PBMCs; format: cell-based; conditions: unlinked control fragments alone; assay format not stated
[2] = target: CXCR4 (Homo sapiens, UniProt P61073); assay: CXCR4 internalization assay, CHO-CXCR4-FLAG cells; format: cell-based; conditions: 1h of treatment at 100 nM
Chain of CXCR4 (P61073 whole entry): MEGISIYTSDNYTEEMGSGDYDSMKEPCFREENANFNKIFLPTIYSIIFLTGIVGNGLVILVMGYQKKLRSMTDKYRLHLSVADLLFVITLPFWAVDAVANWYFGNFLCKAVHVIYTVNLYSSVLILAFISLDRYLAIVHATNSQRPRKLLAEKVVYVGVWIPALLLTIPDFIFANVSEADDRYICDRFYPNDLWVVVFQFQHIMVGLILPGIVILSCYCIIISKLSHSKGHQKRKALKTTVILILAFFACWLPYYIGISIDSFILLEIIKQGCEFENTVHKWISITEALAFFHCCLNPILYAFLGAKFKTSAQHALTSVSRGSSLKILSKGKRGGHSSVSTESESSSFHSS
Outline: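 CHO cells expressing N-terminally FLAG-tagged CXCR4 washed at 4°C in RPMI 1640 with 0.5% BSA. Seeded 3×10^5/well and exposed at 37°C to graded test compound, with SDF-1α as positive control. Surface receptor stained with anti-FLAG then FITC anti-mouse antibody, each 30 min at 4°C, and read at 485/528 nm. At least three independent experiments, mean ± SEM.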

C[C@@H](O)[C@H](NC(=O)[C@H](CCCNC(=N)N)NC(=O)[C@@H]1CCCN1C(=O)[C@H](CC(N)=O)NC(=O)[C@H](CC(N)=O)NC(=O)[C@H](CC(N)=O)NC(=O)[C@@H](NC(=O)[C@H](CCCCN)NC(=O)[C@H](CCCNC(=N)N)NC(=O)[C@H](CCCCN)NC(=O)CCCCCN)[C@@H](C)O)C(=O)N[C@@H](CS)C(N)=O [AR6r] (HELM PEPTIDE1{[NCCCCCC(=O)[*:2]].K.R.K.T.N.N.N.P.R.T.C.[am]}$$$$V2.0)
antiviral activity [1]: did not show any antiviral activity

SDF-1α
CXCR4 internalization [2]: 43.87%
